From ChEMBL document CHEMBL2439972, “Synthesis, pharmacological and structural characterization, and thermodynamic aspects of GluA2-positive allosteric modulators with a 3,4-dihydro-2H-1,2,4-benzothiadiazine 1,1-dioxide scaffold” (J Med Chem, 2013) come the findings set out here.

Structures are written as SMILES.

One may read the EC50 as the concentration at which the effect is half-maximal. The Kd is the constant that tells how readily two partners part at equilibrium.

Experiment [1] deals with Glutamate receptor 2 (Rattus norvegicus) (UniProt P19491). As to the kind of experiment: Positive allosteric modulation of GluA2 receptor in rat embryonic cortex neuron assessed as concentration required to 2 fold increase of AMPA-induced membrane depolarization by fluorescence assay. The method in brief:
(§1)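 Rat E16 cortical cells cultured 18 days (37 °C, 5% CO2) were loaded with membrane-potential dye for 1 h at room temperature and read on an imaging plate reader. After a 10 s baseline, AMPA (300 μM) was added for 3 min, then compound plus AMPA for 3 min. Signal was averaged over the last 15 s, as area under the curve. Outputs: EC2× (2-fold increase), EC50, Emax relative to AMPA alone (×1). Mean ± SEM (n).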

Experiment [2] has the same target. As to the kind of experiment: Positive allosteric modulation of GluA2 receptor in rat embryonic cortex neuron assessed as increase of AMPA-induced membrane depolarization by fluorescence assay relative to AMPA. The method in brief: as §1
Experiment [3] in a line: Positive allosteric modulation of GluA2 receptor (unknown origin) expressed in Xenopus laevis oocytes assessed as concentration required to 2 fold increase of AMPA-induced membrane depolarization by voltage clamp assay. The settings on record: Oocyte.
Experiment [4] addresses T1, Glutamate receptor 2 (Rattus norvegicus, UniProt P19491). The experiment can be described thus: Positive allosteric modulation of GluA2 receptor in rat embryonic cortex neuron assessed as increase of AMPA-induced membrane depolarization by fluorescence assay. The method in brief: as §1
The nature of experiment [5]: Binding affinity to rat LBD of GluA2 receptor L483Y and N754S mutant at 243 uM by isothermal titration calorimetry analysis. (ITC needs no label: the signal is the heat of the interaction.)
The target in experiment [6] is T1, Glutamate receptor 2. As to the kind of experiment: Positive allosteric modulation of GluA2 receptor in rat embryonic cortex neuron assessed as increase of AMPA-induced membrane depolarization by FLIPR assay. The method in brief:
(§2)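 FLIPR version of the membrane-potential dye assay on primary rat embryonic cortical neurons, same principle on a different plate reader. Measures depolarization evoked by 300 μM AMPA. Outputs: EC2× (modulator concentration doubling the AMPA response), EC50, Emax normalized to the AMPA response (×1).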

Experiment [7] has as its target Glutamate receptor 2 (Rattus norvegicus) (UniProt P19491). The experiment can be described thus: Positive allosteric modulation of GluA2 receptor in rat embryonic cortex neuron assessed as increase of AMPA-induced membrane depolarization by FLIPR assay relative to AMPA. The method in brief: as §2
For experiment [8] the target is unchanged. As to the kind of experiment: Positive allosteric modulation of GluA2 receptor in rat embryonic cortex neuron assessed as concentration required to 2 fold increase of AMPA-induced membrane depolarization by FLIPR assay. The method in brief: as §2

T1 sequence (P19491 whole entry, the tested form may be a part): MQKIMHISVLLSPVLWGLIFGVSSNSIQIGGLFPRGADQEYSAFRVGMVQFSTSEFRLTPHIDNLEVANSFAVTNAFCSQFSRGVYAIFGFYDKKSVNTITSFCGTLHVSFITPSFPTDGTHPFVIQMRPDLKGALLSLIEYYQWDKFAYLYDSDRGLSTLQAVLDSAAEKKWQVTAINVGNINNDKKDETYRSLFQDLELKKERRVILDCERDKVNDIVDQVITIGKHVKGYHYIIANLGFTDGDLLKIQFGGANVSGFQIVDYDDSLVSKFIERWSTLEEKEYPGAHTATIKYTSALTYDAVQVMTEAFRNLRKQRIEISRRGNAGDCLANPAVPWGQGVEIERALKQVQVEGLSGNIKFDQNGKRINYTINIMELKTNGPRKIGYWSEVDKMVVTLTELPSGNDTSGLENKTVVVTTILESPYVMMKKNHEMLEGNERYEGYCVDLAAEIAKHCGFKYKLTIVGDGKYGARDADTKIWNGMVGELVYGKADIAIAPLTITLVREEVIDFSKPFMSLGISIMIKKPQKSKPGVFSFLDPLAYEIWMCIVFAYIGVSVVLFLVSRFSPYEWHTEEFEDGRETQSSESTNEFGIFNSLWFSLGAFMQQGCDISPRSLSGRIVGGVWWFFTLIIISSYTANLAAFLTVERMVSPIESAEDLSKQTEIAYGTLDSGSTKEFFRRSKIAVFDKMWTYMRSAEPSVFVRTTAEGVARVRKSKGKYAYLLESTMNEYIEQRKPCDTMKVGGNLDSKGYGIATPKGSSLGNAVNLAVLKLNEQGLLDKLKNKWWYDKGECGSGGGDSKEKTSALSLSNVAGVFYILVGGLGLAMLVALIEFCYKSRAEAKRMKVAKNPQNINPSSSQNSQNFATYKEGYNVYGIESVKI
Sequence of Glutamate receptor 2 (Rattus norvegicus) (P19491 whole entry): as the sequence (P19491 whole entry, the tested form may be a part) above

With `Cc1ccc2c(c1)S(=O)(=O)NCN2C1CC1`, the Activity in experiment [1] turned out to be 5.13 µM. In experiment [2], the fold change (FC) turned out to be 8.7.

For `O=S1(=O)NCN(C2CC2)c2ccc(Cl)cc21`, the Activity in experiment [1] was 0.75 µM; in experiment [3] it was 0.8 µM. The EC50 in experiment [4] was found to be 3.13 µM. In addition, the fold change (FC) in experiment [2] came to 10.9.

As for `O=S1(=O)NCN(C2CC2)c2ccc(F)cc21`, the Activity in experiment [1] was determined as 0.27 µM. In addition, the EC50 in experiment [4] came to 0.9 µM. Moreover, in experiment [5], binding was characterised by a dissociation constant (Kd) of 0.35 µM. Further, the fold change (FC) in experiment [2] worked out at 15.

`O=S1(=O)NCN(C2CC2)c2ccccc21`: the Activity in experiment [1] turned out to be 0.73 µM. Also, the EC50 in experiment [4] came to 4.17 µM. In experiment [2], the fold change (FC) came out at 8.5.

In the case of `O=[N+]([O-])c1ccc2c(c1)S(=O)(=O)NCN2C1CC1`, in experiment [6], the EC50 was determined as 22.5 µM. Moreover, in experiment [7], the fold change (FC) was 7. Further, the Activity in experiment [8] is 14 µM.

For `O=S1(=O)NCN(C2CC2)c2ccc(Br)cc21`, the Activity in experiment [1] is 1.27 µM. For the same compound, the EC50 in experiment [4] worked out at 4.83 µM. The fold change (FC) in experiment [2] is 9.3.

Regarding `O=S1(=O)NCN(C2CC2)c2ccc(C(F)(F)F)cc21`, the Activity in experiment [1] was greater than 100 µM.

Regarding `N#Cc1ccc2c(c1)S(=O)(=O)NCN2C1CC1`, the Activity in experiment [1] stood at 0.47 µM. Further, the EC50 in experiment [4] is 2.5 µM. Also, the fold change (FC) in experiment [2] was determined as 9.2.
